The entries come from a sample that favours hits as a whole.
KDM4C inh = blocks human GASC-1 (KDM4C) demethylase activity. Q9H3R0. GST-KDM4C 2-372, H3K9me3 peptide, LANCE TR-FRET. inhibition, % at 12.5 µM. 96,000 tested, 0.15% active;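 active = mean replicate inhibition above about 25%, with at least 55% of replicates also reaching it, limit read from the data, passing the limit was not always enough; inconclusive = only one of those two conditions met; inactive = neither condition met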
Target sequence (Q9H3R0 2-372 limits assumed): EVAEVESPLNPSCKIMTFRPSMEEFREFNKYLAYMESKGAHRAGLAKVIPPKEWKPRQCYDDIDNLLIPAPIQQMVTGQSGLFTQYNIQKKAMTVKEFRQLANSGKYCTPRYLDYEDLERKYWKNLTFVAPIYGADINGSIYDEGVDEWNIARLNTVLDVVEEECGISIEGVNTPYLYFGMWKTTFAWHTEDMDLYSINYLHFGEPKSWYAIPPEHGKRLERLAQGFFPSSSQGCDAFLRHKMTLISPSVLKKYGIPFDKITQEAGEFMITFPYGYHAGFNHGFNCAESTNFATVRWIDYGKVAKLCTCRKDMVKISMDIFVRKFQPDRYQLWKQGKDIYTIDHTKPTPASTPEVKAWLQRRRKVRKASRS
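Compound: one test concentration per compound; Material: GST-GASC-1 enzyme fragment 2-372; Amount: GASC-1 enzyme at 10 nM final in reaction; Also added: H3K9me3 peptide substrate, Fe(II), 2-oxoglutarate; Technique: LANCE TR-FRET; Times: 30 min demethylation and 1 h detection at room temperature.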
T cruzi growth-1 = T. cruzi proliferation inhibition. T. cruzi beta-gal in NIH3T3, GalScreen luminescence, 90 h. 77,000 tested, 5.9% active. inhibition, % at 8.34 µM. AID 624255;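 active = mean inhibition above about 93%, with at least 55% of replicates each passing it, limit read from the data, passing the limit was not always enough; inconclusive = only one of those two conditions holds; inactive = neither condition holds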
IDH1 mut inh = IDH1 R132H (human) inhibition; O75874; 70,000 tested, 0.18% active; inhibition, % at 10 µM; IDH1 R132H reductase, diaphorase/resazurin fluorescence, 60 min; in the data active = inhibition above about 34%; inconclusive = no clear call, values can overlap the other calls; inactive = below about 11%
T cruzi growth-2 = blocks T. cruzi growth in NIH3T3 host cells; shares compounds with T cruzi growth-1; inhibition, % at 8.35 µM; 5,600 tested, 72% active; T. cruzi beta-gal in NIH3T3, GalScreen luminescence, 90 h; AID 651739;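 active = mean replicate inhibition above about 95% and at least 55% of replicates individually reaching it, limit read from the data; inconclusive = only one of the two criteria is met; inactive = neither criterion is met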
T cruzi growth-3 = Trypanosoma cruzi proliferation inhibition; shares compounds with T cruzi growth-1; AID 651740; T. cruzi beta-gal in NIH3T3, GalScreen luminescence, 90 h; 5,600 tested, 21% active; inhibition, % at 2.09 µM;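 active = mean inhibition above about 95%, with at least 55% of replicates also reaching it, limit read from the data; inconclusive = meets just one of the two conditions; inactive = meets neither condition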
NIH3T3 tox = NIH/3T3 (mouse) viability loss. 5,600 tested, 14% active. NIH/3T3 viability, CellTiter-Glo ATP luminescence, 90 h. shares compounds with T cruzi growth-1. cytotoxicity (signal decrease), % at 8.35 µM;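 active = mean signal decrease across replicates above about 35% based on untreated-well scatter, with enough replicates individually passing, limit read from the data; inconclusive = no rule stated though some were filed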
3T3 cytotox 2 = NIH/3T3 (mouse) viability loss; shares compounds with T cruzi growth-1; NIH/3T3 viability, CellTiter-Glo ATP luminescence, 90 h; inhibition, % at 24.9 µM; 5,600 tested, 56% active;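 active = mean loss of cell viability signal at or above a set limit, and enough replicates individually reaching it; inconclusive = meets only the mean limit or only the replicate share; inactive = meets neither condition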
Numbers stand for hits; i = inactive; ? = inconclusive; nt = not tested or not shown.

SMILES	KDM4C inh	T cruzi growth-1	IDH1 mut inh	T cruzi growth-2	T cruzi growth-3	NIH3T3 tox	3T3 cytotox 2
C[C@@H]1CN([C@@H](C)CO)C(=O)c2cc(NS(=O)(=O)c3ccc(Cl)cc3)ccc2O[C@@H](C)CCCCO[C@@H]1CN(C)Cc1ccccc1	i	100	nt	i	i	i	105
OC[C@H]1[C@H](c2ccc(-c3ccccc3F)cc2)[C@@H]2CN(Cc3ccncc3)CCCCN12	i	106	nt	101	i	i	103
CSc1ccccc1NC(=O)Cn1ccc([N+](=O)[O-])n1	nt	nt	i	nt	nt	nt	nt
CN1C(=O)c2cc(NC(=O)c3cccc(F)c3)ccc2OC[C@@H]2O[C@H](CC(=O)NCc3ccccc3)CC[C@H]21	i	i	nt	nt	nt	nt	nt
CCC(=O)N(C)C[C@@H]1Oc2cc(C#CCC3CCCC3)ccc2S(=O)(=O)N([C@H](C)CO)C[C@H]1C	i	i	i	nt	nt	nt	nt
Cc1ccccc1S(=O)(=O)N1[C@@H](C#N)[C@H](c2ccc(-c3ccccc3)cc2)[C@@H]1CO	i	102	nt	i	i	i	i
CN(CCCc1nc2ccccc2[nH]1)S(=O)(=O)c1ccc(Cl)cc1	nt	nt	i	nt	nt	nt	nt
Cc1ccc(S(=O)(=O)N[C@@H]2C=C[C@@H](CC(=O)NCCCN(C)C)O[C@H]2CO)cc1	i	i	i	nt	nt	nt	nt
Cc1noc(C)c1S(=O)(=O)Nc1cccc2c1O[C@@H](CN(C)Cc1ccc(C(=O)Nc3ccccc3N)cc1)[C@@H](C)CN([C@H](C)CO)C2=O	i	nt	nt	nt	nt	nt	nt
O=C(Nc1ccccc1)N1CCCCN2[C@@H](CO)[C@@H](c3ccc(-c4ccccc4)cc3)[C@@H]2C1	i	i	nt	nt	nt	nt	nt
COc1ccc(C)cc1NC(=O)CN(c1ccc(I)cc1)S(C)(=O)=O	nt	nt	i	nt	nt	nt	nt
O=C(NCc1ccc(F)cc1)[C@@H]1[C@@H](CO)[C@@H]2Cn3c(cccc3=O)[C@H]1N2	i	?	nt	i	i	i	i
CC(C)(C)OC(=O)NC1(/C=N/NC(=O)CCCCCCC(=O)NO)CCCC1	nt	nt	i	nt	nt	nt	nt
CC(C)CC#Cc1ccc([C@H]2[C@@H](CO)N3CCCCN(S(=O)(=O)Cc4ccccc4)C[C@H]23)cc1	i	103	nt	98	108	i	108
CC1CCc2c(sc3nc(SCC(=O)NCC4CCCO4)n(-c4ccccc4)c(=O)c23)C1 (stereo unspecified)	nt	nt	i	nt	nt	nt	nt
CCC(Sc1nnc(-c2ccc([N+](=O)[O-])cc2)n1C)C(=O)Nc1ccc(Cl)cc1 (stereo unspecified)	nt	nt	i	nt	nt	nt	nt
C[C@H](CO)N1C[C@H](C)[C@H](CN(C)Cc2ccncc2)Oc2ccc(NC(=O)Nc3ccc4c(c3)OCO4)cc2C1=O	i	117	i	i	i	i	34
COc1cccc(S(=O)(=O)Nc2ccc3c(c2)[C@@H]2C[C@H](CC(=O)O)O[C@@H](CO)[C@@H]2O3)c1	i	i	i	nt	nt	nt	nt
O=C(c1ccc(F)cc1)N1CCCCN2[C@H](CO)[C@H](c3ccc(-c4ccccc4)cc3)[C@@H]2C1	i	i	nt	nt	nt	nt	nt
CCCC#Cc1ccc([C@H]2[C@H]3CN(S(=O)(=O)c4ccccc4F)CCCCN3[C@H]2CO)cc1	i	?	nt	111	i	i	105
C[C@@H]1CN([C@@H](C)CO)C(=O)c2cc(NC(=O)NC3CCCCC3)ccc2O[C@@H]1CN(C)Cc1ccc(-c2ccccc2)cc1	i	96	i	100	101	54	65
O=C(Nc1ccc2c(c1)[C@@H]1C[C@@H](CC(=O)N3CCc4ccccc4C3)O[C@@H](CO)[C@@H]1O2)C1CCC1	i	i	i	nt	nt	nt	nt
Cc1ccc(S(=O)(=O)N2CC[C@H]3[C@@H](CO)N(C)c4ccc(-c5cccc(C#N)c5)cc4[C@H]32)cc1	i	i	nt	nt	nt	nt	nt
COC(=O)c1ccc(CSc2nnc(-c3cccc(Br)c3)o2)o1	nt	nt	i	nt	nt	nt	nt
CC(=O)N(C)C[C@H]1Oc2cc(C#CCN(C)C)ccc2S(=O)(=O)N([C@H](C)CO)C[C@@H]1C	i	?	i	?	i	i	i
C[C@H](CO)N1C[C@H](C)[C@@H](CN(C)Cc2ccc(Cl)c(Cl)c2)OCCCC[C@H](C)Oc2ccc(NC(=O)Nc3cccc4ccccc34)cc2C1=O	i	122	nt	111	106	i	i
CS(=O)(=O)N1[C@@H](C#N)[C@@H](c2ccc(C#CC3CC3)cc2)[C@@H]1CO	i	103.1	nt	107.4	?	i	i

Source: PubChem
